In ChEMBL document CHEMBL2417369, “Synthesis and evaluation of heteroaryl substituted diazaspirocycles as scaffolds to probe the ATP-binding site of protein kinases” (Bioorg Med Chem, 2013):

How the values were obtained:
[1] = target: Insulin receptor (Homo sapiens) (UniProt P06213); test: Inhibition of INSR (unknown origin) at 30 uM by microfluidic mobility shift assay relative to control
Summary of the method: (§1)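 Single-point screen in a 24-enzyme kinase panel using a microfluidic assay. Each compound was tested at […] with ATP at roughly the Km for each enzyme. The pan-AGC inhibitor H-89 served as an internal control on every plate.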

[2] = target: Tyrosine-protein kinase Fyn (Homo sapiens, UniProt P06241); test: Inhibition of FYN (unknown origin) at 30 uM by microfluidic mobility shift assay relative to control; summary of the method: as §1
Homo sapiens = organism: Homo sapiens; test: Inhibition of PKA (unknown origin) at 30 uM by microfluidic mobility shift assay relative to control; summary of the method: as §1
[3] = target: Tyrosine-protein kinase Lyn (Homo sapiens, UniProt P07948); test: Inhibition of LYN (unknown origin) at 30 uM by microfluidic mobility shift assay relative to control; summary of the method: as §1
[4] = target: Tyrosine-protein kinase Lck (Homo sapiens, UniProt P06239); test: Inhibition of LCK (unknown origin) at 30 uM by microfluidic mobility shift assay relative to control; summary of the method: as §1
[5] = target: Proto-oncogene tyrosine-protein kinase Src (Homo sapiens, UniProt P12931); test: Inhibition of SRC (unknown origin) at 30 uM by microfluidic mobility shift assay relative to control; summary of the method: as §1
[6] = target: Protein kinase C (PKC) (Homo sapiens) (UniProt O94806+P41743+P17252+P05129+Q05655+P05771+Q05513+Q02156+P24723+Q15139+Q04759); test: Inhibition of PKC (unknown origin) at 30 uM by microfluidic mobility shift assay relative to control; summary of the method: as §1

Chain of Tyrosine-protein kinase Lyn (P07948 2-512 limits assumed): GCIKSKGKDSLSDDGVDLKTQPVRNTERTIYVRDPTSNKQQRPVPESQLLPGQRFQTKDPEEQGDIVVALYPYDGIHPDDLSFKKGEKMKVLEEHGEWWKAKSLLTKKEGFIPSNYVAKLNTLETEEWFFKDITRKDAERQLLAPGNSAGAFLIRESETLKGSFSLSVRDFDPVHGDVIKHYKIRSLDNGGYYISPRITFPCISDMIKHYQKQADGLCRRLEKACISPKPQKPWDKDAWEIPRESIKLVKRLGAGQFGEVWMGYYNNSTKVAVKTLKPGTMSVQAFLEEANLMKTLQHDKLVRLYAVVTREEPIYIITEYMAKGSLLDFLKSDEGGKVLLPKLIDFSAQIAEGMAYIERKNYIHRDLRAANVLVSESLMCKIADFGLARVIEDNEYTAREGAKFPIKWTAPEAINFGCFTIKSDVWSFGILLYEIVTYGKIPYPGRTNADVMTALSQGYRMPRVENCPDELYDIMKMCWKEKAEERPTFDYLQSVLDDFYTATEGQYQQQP
Chain of Insulin receptor (Homo sapiens) (P06213 28-758 limits assumed): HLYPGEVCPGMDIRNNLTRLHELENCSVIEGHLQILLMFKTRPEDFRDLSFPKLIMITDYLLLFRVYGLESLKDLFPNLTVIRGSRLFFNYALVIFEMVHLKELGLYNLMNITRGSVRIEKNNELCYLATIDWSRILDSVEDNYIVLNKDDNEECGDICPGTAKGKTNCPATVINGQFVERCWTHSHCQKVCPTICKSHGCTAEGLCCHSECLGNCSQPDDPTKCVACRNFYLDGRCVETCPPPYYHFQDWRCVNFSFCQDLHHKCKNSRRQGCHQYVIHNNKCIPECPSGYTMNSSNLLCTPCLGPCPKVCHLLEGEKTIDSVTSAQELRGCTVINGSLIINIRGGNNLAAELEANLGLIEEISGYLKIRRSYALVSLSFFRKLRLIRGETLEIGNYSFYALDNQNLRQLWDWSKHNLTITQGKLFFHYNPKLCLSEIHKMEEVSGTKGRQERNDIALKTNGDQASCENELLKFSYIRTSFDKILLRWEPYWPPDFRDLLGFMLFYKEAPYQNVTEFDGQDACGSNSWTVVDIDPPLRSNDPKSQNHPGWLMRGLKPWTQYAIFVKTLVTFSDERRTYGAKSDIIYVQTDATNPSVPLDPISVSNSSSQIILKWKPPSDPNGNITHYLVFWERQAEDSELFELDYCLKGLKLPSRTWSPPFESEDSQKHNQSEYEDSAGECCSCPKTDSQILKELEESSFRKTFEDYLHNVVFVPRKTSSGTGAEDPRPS
Chain of Insulin receptor (Homo sapiens) (P06213 763-1382 limits assumed): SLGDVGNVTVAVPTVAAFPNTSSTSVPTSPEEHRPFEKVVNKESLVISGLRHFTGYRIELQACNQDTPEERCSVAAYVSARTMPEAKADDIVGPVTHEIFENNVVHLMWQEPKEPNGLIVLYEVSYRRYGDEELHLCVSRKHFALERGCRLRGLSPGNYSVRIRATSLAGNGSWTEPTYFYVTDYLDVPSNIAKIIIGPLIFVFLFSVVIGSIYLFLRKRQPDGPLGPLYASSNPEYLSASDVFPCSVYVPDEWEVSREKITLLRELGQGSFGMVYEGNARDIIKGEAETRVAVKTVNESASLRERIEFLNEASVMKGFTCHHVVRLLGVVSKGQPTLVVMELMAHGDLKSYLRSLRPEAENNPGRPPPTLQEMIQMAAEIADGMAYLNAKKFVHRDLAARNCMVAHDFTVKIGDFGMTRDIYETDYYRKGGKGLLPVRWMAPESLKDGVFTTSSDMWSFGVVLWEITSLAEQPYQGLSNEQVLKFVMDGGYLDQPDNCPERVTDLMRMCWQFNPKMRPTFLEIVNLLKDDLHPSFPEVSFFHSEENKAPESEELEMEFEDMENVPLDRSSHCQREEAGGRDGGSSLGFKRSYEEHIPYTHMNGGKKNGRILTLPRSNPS
Chain of Tyrosine-protein kinase Fyn (P06241 2-537 limits assumed): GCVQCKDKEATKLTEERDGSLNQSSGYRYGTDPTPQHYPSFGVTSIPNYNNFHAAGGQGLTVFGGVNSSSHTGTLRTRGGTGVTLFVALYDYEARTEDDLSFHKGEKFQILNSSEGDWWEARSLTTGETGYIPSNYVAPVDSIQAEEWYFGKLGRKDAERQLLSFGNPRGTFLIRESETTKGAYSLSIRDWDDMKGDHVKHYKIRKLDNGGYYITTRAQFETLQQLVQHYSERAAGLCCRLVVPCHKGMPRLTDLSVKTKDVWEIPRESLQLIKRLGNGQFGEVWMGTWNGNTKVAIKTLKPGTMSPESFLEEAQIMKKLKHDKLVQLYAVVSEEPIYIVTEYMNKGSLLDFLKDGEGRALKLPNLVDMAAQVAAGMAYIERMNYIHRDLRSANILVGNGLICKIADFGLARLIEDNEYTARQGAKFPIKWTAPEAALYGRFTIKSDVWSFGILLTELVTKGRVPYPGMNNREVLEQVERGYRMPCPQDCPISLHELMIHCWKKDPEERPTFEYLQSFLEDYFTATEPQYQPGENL
Chain of Tyrosine-protein kinase Lck (P06239 2-509 limits assumed): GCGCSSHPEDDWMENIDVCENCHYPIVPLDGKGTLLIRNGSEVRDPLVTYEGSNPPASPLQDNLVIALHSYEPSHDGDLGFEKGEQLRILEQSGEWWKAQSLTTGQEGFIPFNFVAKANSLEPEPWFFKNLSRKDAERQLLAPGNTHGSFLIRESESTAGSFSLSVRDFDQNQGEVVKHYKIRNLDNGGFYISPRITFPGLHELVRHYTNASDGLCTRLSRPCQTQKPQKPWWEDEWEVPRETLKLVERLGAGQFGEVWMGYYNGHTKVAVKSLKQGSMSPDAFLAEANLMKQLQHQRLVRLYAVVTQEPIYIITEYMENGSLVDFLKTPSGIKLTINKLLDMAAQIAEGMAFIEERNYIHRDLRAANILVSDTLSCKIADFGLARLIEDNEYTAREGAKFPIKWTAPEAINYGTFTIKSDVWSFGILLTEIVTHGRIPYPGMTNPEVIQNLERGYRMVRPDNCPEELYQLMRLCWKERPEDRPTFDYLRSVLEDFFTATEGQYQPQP
Chain of Proto-oncogene tyrosine-protein kinase Src (P12931 2-536 limits assumed): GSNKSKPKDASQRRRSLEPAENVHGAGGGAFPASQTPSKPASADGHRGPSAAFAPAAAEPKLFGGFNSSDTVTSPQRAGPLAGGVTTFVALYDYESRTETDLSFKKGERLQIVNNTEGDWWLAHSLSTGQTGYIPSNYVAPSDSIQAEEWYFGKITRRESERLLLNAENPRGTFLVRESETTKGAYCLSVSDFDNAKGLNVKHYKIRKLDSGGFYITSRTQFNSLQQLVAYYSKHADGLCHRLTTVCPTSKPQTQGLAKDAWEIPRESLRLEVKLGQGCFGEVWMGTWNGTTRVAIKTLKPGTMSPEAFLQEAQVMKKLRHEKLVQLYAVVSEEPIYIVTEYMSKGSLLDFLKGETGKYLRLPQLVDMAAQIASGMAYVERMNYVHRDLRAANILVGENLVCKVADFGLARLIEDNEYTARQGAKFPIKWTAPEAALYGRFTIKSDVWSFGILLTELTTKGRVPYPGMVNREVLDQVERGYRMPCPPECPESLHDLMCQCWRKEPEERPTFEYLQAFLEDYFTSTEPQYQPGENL

- inhibition [1]: 29%
- inhibition [2]: 14%
- inhibition (Homo sapiens): 100%
- inhibition [3]: 50%
- inhibition [4]: 22%
- inhibition [5]: 4%
- inhibition [6]: 64%
SMILES: O=S(=O)(NCCNC/C=C/c1ccc(Br)cc1)c1cccc2cnccc12
